ChEMBL document CHEMBL1148311, “Synthesis of novel potent dipeptidyl peptidase IV inhibitors with enhanced chemical stability: interplay between the N-terminal amino acid alkyl side chain and the cyclopropyl group of alpha-aminoacyl-l-cis-4,5-methanoprolinenitrile-based inhibitors” (J Med Chem, 2004)
pKi: −log10 of the molar value.

What was measured:
[1] = Half-life in phosphate buffer at 39.5 C and pH 7.2; format: ADME
In short: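 Aqueous solution stability of the dipeptide nitriles in phosphate buffer, pH 7.2, 39.5 °C. Reaction rate followed as disappearance of starting material by reverse-phase HPLC.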

[2] = biological target: Dipeptidyl peptidase 4 (Sus scrofa, UniProt P22411); test: In vitro inhibition of porcine Dipeptidylpeptidase IV.
Dipeptidyl peptidase 4, sequence (P22411 whole entry): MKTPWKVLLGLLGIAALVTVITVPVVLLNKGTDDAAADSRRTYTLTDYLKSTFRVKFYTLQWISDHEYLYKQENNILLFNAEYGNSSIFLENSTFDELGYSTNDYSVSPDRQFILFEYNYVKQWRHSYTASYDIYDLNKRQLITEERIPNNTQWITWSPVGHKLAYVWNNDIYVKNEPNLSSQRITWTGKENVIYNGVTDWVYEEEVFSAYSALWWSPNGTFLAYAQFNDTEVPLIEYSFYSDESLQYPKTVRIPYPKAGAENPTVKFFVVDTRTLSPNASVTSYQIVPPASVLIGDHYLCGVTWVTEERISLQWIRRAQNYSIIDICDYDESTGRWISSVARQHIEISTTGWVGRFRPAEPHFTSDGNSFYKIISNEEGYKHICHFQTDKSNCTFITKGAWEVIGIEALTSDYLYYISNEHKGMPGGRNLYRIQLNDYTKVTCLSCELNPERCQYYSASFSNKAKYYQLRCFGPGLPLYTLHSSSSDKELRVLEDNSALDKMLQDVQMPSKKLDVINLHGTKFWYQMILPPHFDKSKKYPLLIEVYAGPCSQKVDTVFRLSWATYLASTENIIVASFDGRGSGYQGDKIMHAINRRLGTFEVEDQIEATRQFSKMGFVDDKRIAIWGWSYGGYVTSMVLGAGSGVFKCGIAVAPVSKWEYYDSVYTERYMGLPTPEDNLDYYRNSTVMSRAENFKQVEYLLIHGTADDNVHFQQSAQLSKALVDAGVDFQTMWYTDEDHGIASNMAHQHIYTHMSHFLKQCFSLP

Compound	half-life [1] [h]	pKi [2]
CC(C)(C)[C@H](N)C(=O)N1CCC[C@H]1C#N.O=C(O)C(F)(F)F	27	
CCC(C)C(N)C(=O)N1CCC[C@H]1C#N.Cl (some centres undefined)	5	
CCC(C)[C@H](N)C(=O)N1C(C#N)C[C@H]2C[C@H]21 (some centres undefined)		5.79
CN[C@H](C(=O)N1C(C#N)C[C@@H]2C[C@@H]21)C(C)C (some centres undefined)		5.71
CSCC[C@H](N)C(=O)N1C(C#N)C[C@@H]2C[C@@H]21 (some centres undefined)		6.87
CC(C)[C@H](N)C(=O)N1C(C#N)C[C@H]2C[C@H]21.O=C(O)C(F)(F)F (some centres undefined)	28	7.54
CC1(C(N)C(=O)N2C(C#N)C[C@@H]3C[C@@H]32)CCC1 (some centres undefined)		7.96
N#CC1C[C@@H]2C[C@@H]2N1C(=O)C(N)C1CCCC1 (some centres undefined)		8.40
CC(C)[C@H](N)C(=O)N1C[C@H]2C[C@H]2C1C#N.O=C(O)C(F)(F)F (some centres undefined)	2	7.92
CC(C)(C)[C@H](N)C(=O)N1C(C#N)C[C@@H]2C[C@@H]21 (some centres undefined)	42	8.15
CCC(C)[C@H](N)C(=O)N1CC[C@@H]2C[C@@]21C#N (some centres undefined)		5.12
CC1(C(N)C(=O)N2C(C#N)C[C@@H]3C[C@@H]32)CCCCC1 (some centres undefined)		8.10
N#CC1C[C@@H]2C[C@@H]2N1C(=O)C1CCCCN1 (some centres undefined)		5.00
N#CC1C[C@@H]2C[C@@H]2N1C(=O)C(N)C1CCC1 (some centres undefined)		7.92

Now from value to compound:

half-life [1] [h]	pKi [2]	Compound
24	8.15	CC1(C(N)C(=O)N2C(C#N)C[C@@H]3C[C@@H]32)CCCC1.O=C(O)C(F)(F)F (some centres undefined)
	6.64	N#CC1C[C@@H]2C[C@@H]2N1C(=O)[C@@H](N)Cc1c[nH]c2ccccc12 (some centres undefined)
4	7.82	CCC(C)[C@H](N)C(=O)N1C[C@H]2C[C@H]2C1C#N.O=C(O)C(F)(F)F (some centres undefined)
	7.19	N#CC1C[C@@H]2C[C@@H]2N1C(=O)[C@@H](N)Cc1ccccc1 (some centres undefined)
22	7.60	CCC(C)[C@H](N)C(=O)N1C(C#N)C[C@@H]2C[C@@H]21.O=C(O)C(F)(F)F (some centres undefined)
4	7.85	CC(C)(C)[C@H](N)C(=O)N1C[C@H]2C[C@H]2C1C#N.O=C(O)C(F)(F)F (some centres undefined)
19	7.82	N#CC1C[C@@H]2C[C@@H]2N1C(=O)C(N)C1CCCCC1.O=C(O)C(F)(F)F (some centres undefined)
